Source: PubChem BioAssay
GPR7 antagonist = human neuropeptides B/W receptor 1 antagonism | P48145 | GPR7-expressing cells, fluorescence antagonist assay | inhibition, % at 4.4 µM | 290,000 tested, 1.1% active | AID 1861; in the data active means inhibition above about 16%, passing the limit was not always enough;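 further: cells stimulated with the agonist NPW; 0% = agonist with vehicle and 100% = vehicle without agonist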
TAAR1 antagonist = human TAAR1 antagonism | 360,000 tested, 1.5% active | Q96RJ0 | CHO RD-HGA16 TAAR1, Fluo-8 calcium fluorescence, antagonist | inhibition, % at 3 µM;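 active means inhibition above a per-plate cutoff, the mean inhibition of test compounds on that plate plus 3 SD, cut at about 49% in these data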;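 further: 0% = DMSO plus EC80 beta-PEA response and 100% = DMSO alone without agonist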
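Material: CHO RD-HGA16 cells bearing hTAAR1; compound dosing: one-point dosing, 3 µM nominal final; schedule: dye loading 75 min at 37 °C, then 30 min room temperature; measured by: calcium fluorescence with Fluo-8; control set: vehicle and agonist controls; replication: n of 1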
OX1R antag-1 = blocks the human orexin 1 receptor; O43613; OX1R-expressing cells, FRET antagonist read-out; inhibition, % at 6.6 µM; 330,000 tested, 1.8% active; AID 485270; in the data active means inhibition mostly above about 38%, no sharp cut-off; inactive means mostly below about 40%;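 further: 0% = agonist challenge alone and 100% = reference antagonist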
Target sequence (O43613 whole entry, looked up): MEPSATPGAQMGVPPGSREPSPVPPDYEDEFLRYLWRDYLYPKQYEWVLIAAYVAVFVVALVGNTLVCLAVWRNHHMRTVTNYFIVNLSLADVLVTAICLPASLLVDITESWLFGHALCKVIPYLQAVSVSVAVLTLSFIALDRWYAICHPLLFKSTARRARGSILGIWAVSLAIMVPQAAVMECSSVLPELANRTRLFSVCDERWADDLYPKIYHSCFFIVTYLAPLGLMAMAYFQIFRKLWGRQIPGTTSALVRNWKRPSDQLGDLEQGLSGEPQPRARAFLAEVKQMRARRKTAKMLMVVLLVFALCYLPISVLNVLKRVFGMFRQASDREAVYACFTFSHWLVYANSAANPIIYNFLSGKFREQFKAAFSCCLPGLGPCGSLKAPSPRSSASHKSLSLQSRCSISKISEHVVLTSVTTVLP
CHO parental Ca = counter-screen for OX1R antagonists: effect in parental CHO cells. inhibition, % at 5.6 µM. 330,000 tested, 0.63% active. parental CHO-K1, ATP-induced calcium, Fluo-8 fluorescence;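 active means inhibition above that plate's mean sample inhibition plus 3 SD, cut at about 26% in these data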;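 further: 0% = ATP-challenged DMSO wells and 100% = DMSO wells without ATP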
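Assay system: untransfected parental CHO cell line. Also added: ATP agonist challenge. Dosing: one dose, 5.6 µM nominal. Measured by: Fluo-8 fluorescence. Read-out: % inhibition. Benchmarks: ATP wells versus no-ATP DMSO wells. Repeats: no replicates.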
TAAR1 ag = human TAAR1 agonism; 360,000 tested, 0.99% active; CHO RD-HGA16 TAAR1, Fluo-8 calcium fluorescence; vehicle wells 0%, saturating PEA agonist 100%; AID 624467; activation, % at 3 µM;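 active means activation above the mean activation of all test compounds in the run plus 3 SD, cut at about 38% in these data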
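test system = CHO RD-HGA16 cells carrying human TAAR1 plus Gα16 | schedule = 17-24 h seeding, 75 min 37 °C dye, 30 min RT | compound dosing = 3 µM single concentration | control set = DMSO and PEA EC100 | replicates = n 1 | signal = Fluo-8 fluorescence, 5 s baseline then 140 s kinetic read | measure = percent activation vs PEA EC100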
OX1R antag-2 = blocks the human orexin 1 receptor | O43613 | AID 434989 | inhibition, % at 5 µM | 330,000 tested, 0.43% active | CHO/OX1R cells, Fluo-8 calcium fluorescence, orexin A;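 active means inhibition above its plate's threshold, mean inhibition of all tested compounds on the plate plus 3 SD, cut at about 37% in these data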;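 further: 0% = orexin A challenge wells and 100% = SB-334867-A antagonist wells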
OX1R HTRF conf = confirmation of human orexin 1 receptor antagonists, HTRF format; inhibition, % at 6.6 µM; shares compounds with OX1R antag-1; 1,800 tested, 49% active; AID 492964; OX1R-expressing cells, HTRF antagonist assay; in the data active means inhibition above about 55%;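 further: CHO cells expressing OX1R stimulated with orexin A at about EC80; 0% = agonist challenge alone and 100% = reference antagonist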
CHO-K1 HTRF cnt = counter-screen: parental CHO-K1 HTRF response; shares compounds with OX1R antag-1; parental CHO-K1 cells, HTRF counterscreen; inhibition, % at 6.6 µM; 1,800 tested, 48% active; AID 493232; in the data active means inhibition above about 17%;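 further: 0% = agonist challenge with vehicle and 100% = vehicle alone without agonist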
Active calls of the source: *; · = no result given. The list is not random: actives were taken first. Their share in the collection is about 4.5%.

SMILES	GPR7 antagonist	TAAR1 antagonist	OX1R antag-1	CHO parental Ca	TAAR1 ag	OX1R antag-2	OX1R HTRF conf	CHO-K1 HTRF cnt
COc1ccc(/C=C/C(=O)N2CCN(c3ccccn3)CC2)c(OC)c1OC	-1	-4	2	-11	6	-21	·	·
Brc1ccc(CN2CCCc3nc(-c4ccccc4)ccc32)cc1	·	-5	·	·	-1	·	·	·
COCC(O)Cn1ccnc1[N+](=O)[O-] (stereo not drawn)	·	9	·	·	1	·	·	·
COc1cccc(-c2nnc(SCC(=O)Nc3ccc4c(c3)OCCO4)n2Cc2ccco2)c1	20	25	78*	-19	12	24	52	5
Cc1nc(-c2ccc([N+](=O)[O-])cc2)sc1C(=O)O	-5	-9	156*	-8	0	-10	48	76*
COc1ccc2oc(=O)c(C(=O)NCc3ccc(F)cc3)cc2c1	-18	-19	17	-5	4	-21	·	·
COc1ccc(-c2ccc(/C=C3/C(=N)N4C(C)=CSC4=NC3=O)o2)c([N+](=O)[O-])c1	-5	41	91*	-10	11	11	58*	18*
O=C(O)c1c2c(nc3ccccc13)/C(=C/c1c(F)cccc1F)CCC2	12	-10	113*	1	-1	9	45	18*
N/C(=N\OC(=O)Nc1ccccc1)c1ncc([N+](=O)[O-])s1	-9	-16	127*	1	1	-14	51	79*
COc1cc(C(O)c2nc(-c3ccccc3)cs2)ccc1F (stereo not drawn)	·	12	·	·	1	·	·	·
N=c1c(C(=O)NCc2ccco2)cc2c(=O)n3ccccc3nc2n1CCc1ccccc1	-11	-17	114*	-28	8	-32	51	42*
Cc1csc(NC(=O)c2cnc3ccccc3n2)n1	5	3	113*	-1	1	-11	29	48*
O=c1[nH]c(C2CCN(S(=O)(=O)c3cccc(Cl)c3)CC2)nc2c1nnn2Cc1ccccc1	11	-10	·	·	3	·	·	·
CCCCC(=O)Nc1ccnc(-c2cccnc2)n1	-16	-18	9	4	6	-12	·	·
CCOC(=O)c1c(NC(=O)COC(=O)CNC(=O)c2ccc(Cl)cc2Cl)sc(C(=O)N(C)C)c1C	·	-32	10	-17	1	-17	·	·
COc1ccc(Cl)cc1C(=O)NNC(=O)c1csc(N2CCOCC2)n1	·	-6	19	-10	1	-7	·	·
Cc1cc(=O)oc2cc(Oc3ccc([N+](=O)[O-])cc3[N+](=O)[O-])ccc12	-8	10	89*	-2	-1	-11	59*	71*
CC1CN(S(=O)(=O)c2cc(C(=O)NCc3ccncc3)ccc2Cl)CC(C)O1 (stereo not drawn)	·	-11	5	-12	1	-30	·	·
CCC[n+]1c2ccccc2cc2ccccc21	19	0	84*	-17	4	-9	48	54*
CN(CC(=O)Nc1ccc(F)c(F)c1F)C(=O)c1nn(Cc2ccccc2)c(=O)c2ccccc12	·	21	6	-33	4	-26	·	·
O=C(COc1ncnc2cc([N+](=O)[O-])ccc12)NCc1ccc2c(c1)OCO2	-11	0	81*	-10	5	-17	34	45*
O=C(O)C1C2C=CC(C2)C1C(=O)NCCCN1CCOCC1 (stereo not drawn)	11	1	-2	-2	3	-19	·	·
COc1ccc(-c2csc3nc[nH]c(=O)c23)cc1	-2	3	14	-3	2	-11	·	·
Cc1cc(N(C)C)ccc1N=Nc1ccc2ncccc2c1	-13	-10	83*	-32	-1	-3	75*	10
O=c1/c(=C/c2ccc([N+](=O)[O-])cc2)sc2n1CCCN=2	13	8	169*	-3	6	-9	61*	84*
N=c1c(C(=O)NC2CCCC2)cc2c(=O)n3ccccc3nc2n1CCN1CCOCC1	-6	4	102*	-8	8	-7	35	43*
